The entries come from a sample that favours hits as a whole.
CHOP inh: inhibitors of CHOP induction in ER stress response | inhibition, % at 10 µM | AID 2732 | CHO-K1 CHOP-promoter luciferase, tunicamycin-induced, 15-18 h | 3.8% of 220,000 active;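 active = compounds that reduced the stress-induced luciferase reporter signal by more than about 70% of percent inhibition, limit read from the data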;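 note: 0% = tunicamycin plus vehicle and 100% = wells without tunicamycin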
CHOP UPR activ: apoptotic UPR (CHOP) activation; AID 449763; activation, % at 10 µM; 0.34% of 330,000 active; CHO-CHOP luciferase reporter, luminescence; percent of tunicamycin response over DMSO baseline;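 active = at 10 µM dose, activation of 40% or more, normalized to positive control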;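 note: 100% = tunicamycin at 10 µg/mL and 0% = DMSO alone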
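System: CHO-CHOP luciferase reporter cell line; amount: 500 cells/well; buffer or medium: F12 medium containing 10% fetal bovine serum; incubation: 6 h compound exposure at 37 °C after overnight seeding; measured by: luciferase luminescence after 10 min with Steady-Glo reagent; evaluation: % reporter activation, DMSO baseline versus tunicamycin full activation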
Bfl-1 A1 inh: inhibitors of the anti-apoptotic protein A1, read as caspase activation | 0.066% of 330,000 active | caspase activation, % (concentration not given with the values) | AID 2462 | MEF A1-2A-BIM cells, Caspase-Glo 3/7 luminescence, 3 h; percent of clofoctol response, vehicle zero;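 active = over half of replicate activation scores above 10%, or exactly half above 10 with the replicate mean above 10; inconclusive = replicate mean below 10 yet half the replicates above 10; inactive = over half of replicates below 10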
XBP1 UPR activ: activators of adaptive arm of unfolded protein response (XBP1). AID 463104. CHO-XBP1 luciferase reporter, IRE1-XBP1 UPR activation, luminescence; percent of tunicamycin response, DMSO as zero. activation, % at 20 µM. 0.33% of 330,000 active;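 active = versus positive control, 20 µM dose yields 30% or more activation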;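 note: 100% = tunicamycin at 10 µg/mL and 0% = DMSO only wells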
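Signal: luciferase luminescence; Assay system: CHO-XBP1 luciferase reporter cells; Amount: one thousand reporter cells per well; Dosing: 20 µM single concentration, DMSO 1%; Benchmarks: high control tunicamycin 10 µg/mL final, low control DMSO vehicle only; Schedule: 6 h compound exposure at 37 °C, 5% CO2; Evaluation: percent activation relative to tunicamycin reference.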
CHOP confirm: confirmation of CHOP induction inhibitors; shares compounds with CHOP inh; CHO-CHOP promoter luciferase reporter, tunicamycin-induced, luminescence; inhibition, % at 10 µM; 45% of 2,100 active; AID 504437;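 active = mean of three repeat readings of reporter signal inhibition above a set limit, cut at about 70% in these data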;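 note: 0% = tunicamycin plus vehicle and 100% = wells lacking tunicamycin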
* = called active by the depositor; u = inconclusive; x = no result given.

SMILES | CHOP inh | CHOP UPR activ | Bfl-1 A1 inh | XBP1 UPR activ | CHOP confirm
Brc1ccc2[nH]c3c(c2c1)CCC3 | -0.5 | 0.9 | 0.2 | 0.5 | x
COc1cccc(/C=N/Nc2ccc(S(=O)(=O)O)cc2)c1O | 1.2 | -0.6 | -3.4 | -1.0 | x
COc1ccc(-c2c(C)nn3c(N4CCN(Cc5ccccc5)CC4)cc(C)nc23)cc1OC | 28.9 | -0.1 | -0.7 | -1.8 | x
CCOc1ccc(/C=N/N(C)c2ccccc2)cc1OC | 100.3* | 2.1 | 0.0 | 3.5 | 3.1
Cc1sc(NC(=O)c2ccccc2)c(C(c2ccc(Cl)cc2)N2CCN(CCO)CC2)c1C (configuration not stated) | 104.2* | 0.3 | 0.0 | 1.6 | 2.1
COc1ccc(C(=O)NC(=S)NC(C)(C)C)cc1Br | 105.8* | 1.9 | -1.6 | 2.6 | -16.5
COc1ccccc1N1CCSC1C(N)=O (configuration not stated) | 14.3 | 1.6 | 0.4 | -2.5 | x
COc1cc(NC(=O)CC(C)C)ccc1NC(=O)c1ccco1 | x | 2.4 | -1.4 | 4.3 | x
O=[N+]([O-])c1ccc(Sc2nc3ccccc3o2)c([N+](=O)[O-])c1 | 109.0* | -2.1 | 0.2 | -5.2 | 122.4*
Cc1cc(C)c2oc(-c3ccc(C)c(NC(=S)NC(=O)c4cccs4)c3)nc2c1 | -5.3 | 1.0 | -0.3 | 1.9 | x
O=C(NNc1ccccn1)C(=O)NNS(=O)(=O)c1ccc(Cl)cc1 | -2.4 | -1.3 | 0.4 | -1.4 | x
CCOC(=O)C(C(=O)OCC)C(C(=O)OCC)N1CCOCC1 (configuration not stated) | 102.4* | -10.7 | u | -11.1 | -93.5
CC(C)C(C)NC(=O)COc1ccc(Sc2ccc(OCC(=O)NC(C)C(C)C)cc2)cc1 (configuration not stated) | 58.9 | 5.1 | -1.0 | -2.7 | x
O=C(N/C(=C\c1ccc(Br)cc1)C(=O)N1CCCC1)c1cccs1 | 8.7 | -0.6 | -0.2 | -0.5 | x
Cc1sc(NC(=O)Cn2c(=O)oc3ccccc32)nc1-c1ccc(Cl)cc1 | 98.3* | 0.1 | -0.9 | -2.8 | 33.6
CCN(CC)Cc1c(C(=O)N/N=C/c2ccc(C)o2)nnn1-c1nonc1N | x | 1.7 | 0.2 | -0.5 | x
Cc1ccc(C)c(C(=O)CN2C(=O)NC3(CCCCCCC3)C2=O)c1 | 29.4 | 2.8 | -0.4 | 2.5 | x
CCc1ccc(OCCNC(=O)c2ccccc2SCc2ccccc2)cc1 | 99.5* | -2.0 | 0.2 | 0.8 | 90.8*
O=C(Nc1cccc(O)c1)C(Cc1ccccc1)N1C(=O)c2cccc3cccc(c23)C1=O (configuration not stated) | 109.2* | -1.5 | -0.3 | 4.1 | 25.1
Cc1ccc(O)c(-c2cc(-c3cccc(Br)c3)n[nH]2)c1 | 96.7* | 3.5 | 1.9 | 6.5 | 33.8
Cc1c(F)cccc1NC(=O)CSCC(=O)Nc1ccccc1 | 11.5 | 0.7 | 0.1 | -4.0 | x
COc1cc(Br)c(C2C(C#N)=C(N)Oc3n[nH]c(-c4cccnc4)c32)cc1OC (configuration not stated) | 6.8 | -0.8 | 1.2 | -6.3 | x
NS(=O)(=O)c1ccc(CCNC(=O)Cc2ccc(S(=O)(=O)N3CCCC3)s2)cc1 | 1.9 | -0.6 | 1.2 | -1.9 | x
C/C(=N\NC(=O)COc1ccc(C#N)cc1)c1ccc(N2CCOCC2)cc1 | 13.6 | -1.2 | 1.4 | 2.9 | x
CC1(c2ccccc2)CC(C)(C)n2c(O)c(C3=NC(=S)NC3=O)c3cccc1c32 (configuration not stated) | 103.9* | 1.9 | 0.4 | 19.1 | 109.4*
SMILES | CHOP inh | CHOP UPR activ | Bfl-1 A1 inh | XBP1 UPR activ | CHOP confirm
Oc1ccc(Cl)cc1-c1cc(-c2ccccc2)n[nH]1 | 104.8* | 1.2 | -0.1 | 5.8 | 81.5*
COc1ccc(-c2noc3c2-c2nc(C(C)C)sc2CC3)cc1 | x | -1.7 | -1.7 | -0.6 | x
O=S(=O)(c1ccc(Cl)cc1)c1cnc(-c2cccnc2)nc1-c1ccccc1 | 99.5* | 1.4 | 0.0 | 1.4 | 12.4
Cc1ccc(-c2nc(N)s[n+]2-c2ccccc2)cc1 | 23.3 | x | 0.5 | x | x
Cc1cc(C)n(-c2nc(Nc3ccccc3C(F)(F)F)nc(-n3nc(C)cc3C)n2)n1 | 105.1* | 9.8 | 1.4 | -7.5 | 122.3*
O=C1N(Cc2ccccc2F)c2ccccc2C12OCCCO2 | -5.5 | 1.9 | 0.1 | 0.7 | x
Cc1ccc2nc(NC(=O)CCn3c(=O)sc4ccccc43)sc2c1 | 97.5* | 2.8 | -0.4 | -1.6 | 1.8
CCn1nc(C)c(/C=N/NC(=O)Cn2cncn2)c1C | -14.0 | 1.3 | 0.2 | -1.7 | x

Assay outcomes deposited in PubChem by several laboratories.
